Experimental findings from ChEMBL document CHEMBL1275479, “Pharmacokinetics of miltefosine in Old World cutaneous leishmaniasis patients” (Antimicrob Agents Chemother, 2008) are described below.

Data set [1] is described as follows: Terminal half life in patient with cutaneous leishmaniasis at 2.5 mg/kg, po once a day measured after 6 to 8 days by LC-MS/MS assay. Details: dose 2.5 mg/kg, route oral. As to conditions: human, in vivo. The class given is ADME, organism-based.
For data set [2], the system named is Homo sapiens. Kind of data set: Toxicity in patient with cutaneous leishmaniasis assessed as mild to moderate gastrointestinal side-effect at […], po three times a day for 28 days. In kind it is organism-based. Details: route oral. As to conditions: in vivo, 672 h.
For data set [3], the species on record is Homo sapiens. Kind of data set: Plasma concentration in patient with cutaneous leishmaniasis measured after 178 to 202 days by LC-MS/MS assay. Conditions: in vivo.
A short description of data set [4]: Terminal half life in patient with leishmaniasis at […], po three times a day for 28 days by LC-MS/MS assay. In kind it is ADME, organism-based. Set-up: route oral. Conditions: human, in vivo. A digest of the protocol:
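Population pharmacokinetic fit in NONMEM of 382 plasma concentrations (LC-MS/MS, LLOQ 4 ng/ml) from 31 patients on 150 mg/day for 28 days, sampled up to day 202. Nested models were compared by objective function with the log likelihood ratio test and checked with observed-versus-predicted and conditional weighted residual plots; a two-compartment model was used for the terminal half-life.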

For data set [5], the system named is Homo sapiens. In words: Toxicity in patient with cutaneous leishmaniasis assessed as mild to moderate fatigue at […], po three times a day for 28 days. The class given is organism-based. Set-up: route oral. Conditions: in vivo, 672 h.
Data set [6] deals with Homo sapiens. Kind of data set: Hepatotoxicity in patient with cutaneous leishmaniasis assessed as mild elevation of alanine aminotransferase at […], po three times a day for 28 days. The class given is toxicity, organism-based. Details: route oral. As to conditions: in vivo, 672 h.
Data set [7] relates to Homo sapiens. In words: Plasma concentration in patient with cutaneous leishmaniasis at […], po three times a day measured after 22 to 28 days by LC-MS/MS assay. Set-up: route oral. In kind it is ADME, organism-based. As to conditions: in vivo. A digest of the protocol: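 31 cutaneous leishmaniasis patients given miltefosine 150 mg/day for 28 days. Venous EDTA blood was spun at about 23,100 × g, 4°C, 15 min, and plasma stored at ≤−20°C. Analysis was solid-phase extraction of 250 μl plasma, then isocratic C18 LC-MS/MS; range 4–2,000 ng/ml, higher samples diluted in blank plasma. Sampling windows: days 178–202, days 22–28.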

The subject of data set [8] is Homo sapiens. Kind of data set: Renal toxicity in patient with cutaneous leishmaniasis assessed as mild elevation of creatinine at […], po three times a day for 28 days. Conditions: in vivo, 672 h. The class given is organism-based. Set-up: route oral.
The test system of data set [9] is Homo sapiens. In words: Hepatotoxicity in patient with cutaneous leishmaniasis assessed as mild elevation of aspartate aminotransferase at […], po three times a day for 28 days. In kind it is toxicity, organism-based. Set-up: route oral. Conditions: in vivo, 672 h.
Data set [10] is described as follows: Cmax in serum of patient with cutaneous leishmaniasis at 2.5 mg/kg, po once a day for 23 days by LC-MS/MS assay. In kind it is ADME, organism-based. Set-up: dose 2.5 mg/kg, route oral. Conditions: human.

Turning to `CCCCCCCCCCCCCCCCOP(=O)([O-])OCC[N+](C)(C)C` [MILTEFOSINE], the half-life was 6.25 days in [1] and 30.9 days in data set [4]. The Activity result in data set [2] is “Toxic”; in data set [3], 17.5 ng/mL; in data set [5], “Toxic”; in data set [6] it was “Toxic”; in data set [7], 30800 ng/mL; in [8], “Toxic”. Moreover, in data set [9], the Activity entry is on record as “Toxic”. The same molecule yielded a Cmax in [10] of 70 µg/mL.
